From PubChem BioAssay
Hits are enriched below; roughly 3.8% of the tested compounds scored in any of these assays.
KCNQ1 act: human KCNQ1 channel potentiation or activation; P51787; CHO-K1 KCNQ1, thallium flux FluxOR fluorescence; hits give high values; B-score at 10 µM; actives 0.35% (n = 310,000); AID 2648;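 active = fluorescence ratio B-score, a plate-corrected score, at least three library SD, with initial intensity B-score within 5 SD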
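Schedule – 37 °C overnight plating, 90-min dark dye load, 20-min compound pretreatment · System – stable KCNQ1 CHO-K1 line · Probe or stimulus – thallium- and potassium-containing depolarizing buffer · Measured by – kinetic FluxOR fluorescence, 10 s baseline plus 110 s post-stimulus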
KCNQ1 block: inhibitors of human KCNQ1 potassium channel; P51787; CHO-K1 KCNQ1, FluxOR thallium flux fluorescence; hits give high values; B-score at 10 µM; actives 1.3% (n = 310,000); AID 2642;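 active = compounds whose thallium flux B-score, printed positive for inhibition, exceeds three library SD while starting fluorescence stays within three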;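 note: channel opened by potassium depolarization with thallium stimulus after 20 min compound exposure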
KCNK3 block: human KCNK3 channel inhibition, primary screen; O14649; CHO-KCNK3 thallium flux, FluxOR fluorescence; hits give low values; B-score at 10 µM; actives 0.84% (n = 340,000);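 active = B-score under library mean minus 4 SD, starting fluorescence ratio at most library mean plus 5 SD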;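 note: more negative B-score means stronger inhibition of thallium flux through KCNK3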
Kir21 inh: inhibitors of mouse Kir2.1 inward-rectifier potassium channel; P35561; HEK293-Kir2.1, FluxOR thallium flux fluorescence; hits give low values; actives 0.85% (n = 310,000); B-score at 10 µM;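 active = fluorescence ratio B-score at or below minus 3 SD of library scores, with starting-brightness B-score within 2 SD, cut at about -4.2 in these data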;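 note: channel flux triggered by added potassium and thallium sulfate stimulus; B-score of peak minus minimum fluorescence over baseline after thallium stimulus; more negative B-score means stronger Kir2.1 block with less thallium influx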
hERG rescue: compounds protecting human hERG from proarrhythmic drug block; Q12809; activation (rescue from dofetilide block), less the hit threshold, % at 10 µM; actives 0.51% (n = 310,000); AID 1511; CHO-hERG, FluxOR thallium flux, dofetilide IC70 present;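 active = activation above the mean of controls blocked by dofetilide plus 5 SD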;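 note: thallium influx through hERG after potassium depolarization seen as dye fluorescence rise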
KCNK9 inh: blocks the human KCNK9 two-pore domain potassium channel; Q9NPC2; HEK293 KCNK9, FluxOR thallium flux fluorescence; hits give low values; B-score at 10 µM; actives 1.2% (n = 310,000); AID 488922;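 active = ratio B-score over 3 SD below the library mean, with starting fluorescence within 5 SD of its mean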;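 note: negative B-score means less thallium flux so channel inhibition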
KCNK9 inh conf: confirmation of human KCNK9 potassium channel inhibitors | shares compounds with KCNK9 inh | HEK293 KCNK9 cells, FluxOR thallium flux fluorescence | inhibition, % at 10 µM | actives 43% (n = 4,900);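 active = thallium signal inhibited by more than 5 SD of the compound-free buffer control wells, on both duplicate plates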
Kir21 sel: mouse Kir2.1 off-target activity of KCNK9 modulators; shares compounds with KCNK9 inh; Kir2.1 cells, FluxOR thallium flux fluorescence; inhibition, % at 10 µM; actives 4% (n = 4,900); AID 492993;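 active = thallium signal drop more than 5 SD beyond the mean of the no-compound control wells, seen in both duplicate plates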;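 note: signal is fluorescence rise after thallium addition divided by baseline fluorescence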
HEK293 Tl ctr: second check of KCNK9 modulator effects in non-induced HEK293 cells. shares compounds with KCNK9 inh. FluxOR thallium flux. inhibition, % at 10 µM. actives 40% (n = 4,900). AID 492997;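 active = thallium signal drop beyond 5 SD of the untreated control mean, on both duplicate plates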
Numbers stand for hits; n = inactive; x = no result given.

SMILES | KCNQ1 act | KCNQ1 block | KCNK3 block | Kir21 inh | hERG rescue | KCNK9 inh | KCNK9 inh conf | Kir21 sel | HEK293 Tl ctr
CC(=O)N1CCN(S(=O)(=O)c2cccc(C(=O)NNC(=O)COc3ccc(Cl)cc3C)c2)CC1 | n | n | n | n | n | n | x | x | x
CCCCn1c(NC(=O)c2ccccc2)c(C#N)c2nc3ccccc3nc21 | x | x | n | x | x | x | x | x | x
COc1cc2[nH]c3c(=O)n4c(nc3c2cc1OC)SCCC4 | n | n | n | n | n | n | x | x | x
CCOC(=O)c1nn(C23CC4CC(CC(C4)C2)C3)c2c1C(=O)N(c1ccc(C)cc1)C2=O | n | n | n | n | n | n | x | x | x
Cc1ccc(Nc2ccc(C(=O)NC3CCCCC3)cn2)cc1 | n | n | n | n | n | n | x | x | x
O=C(COC(=O)c1ccc(Cl)c(S(=O)(=O)N2CCCCCC2)c1)Nc1ccccc1 | n | n | n | n | n | n | n | n | n
COc1cc(C(=O)NN2C(=O)NC3(CCC(C)CC3)C2=O)ccc1OC(F)F (centres undefined) | x | x | n | x | x | x | x | x | x
Cc1ccc(C)c2nc3sc(C(=O)N4CCCc5ccccc54)c(N)c3cc12 | n | n | n | n | n | -9.13 | 39.0% | n | 73.0%
Cc1ccc(C)c(OCC(=O)N2CCc3ccccc3C2)c1 | n | n | n | n | n | n | n | n | n
O=C(NC12CC3CC(CC(C3)C1)C2)c1ccccc1 | n | n | n | n | n | n | x | x | x
CCCCC(=O)Nc1ccccc1C(=O)OCC(=O)c1ccc2c(c1)OCCO2 | n | n | n | n | n | -18.5 | 78.0% | n | 43.0%
COc1ccc(C(=O)N/N=C/c2ccc(OC)c(CN3CCN(c4ccc(F)cc4)CC3)c2)cc1 | n | n | n | n | n | n | n | n | n
Cc1cccc(C)c1NC(=O)C(NC=O)c1ccc(Cl)cc1 (centres undefined) | n | n | n | n | n | n | x | x | x
O=C(c1oc2ccccc2c1CSCc1ccccc1)N1CCN(c2ncccn2)CC1 | n | n | n | n | n | -9.6 | 23% | n | n
CC(C)CN1CCC(=O)N(CCSc2ccc(Br)cc2)CC1 | n | n | n | n | n | n | n | n | n
Cc1ccc(NC(=O)C2CSC3(C)CCC(=O)N23)cc1S(=O)(=O)N1CCCCCC1 (centres undefined) | x | x | n | x | x | x | x | x | x
COc1ccc(NC(=O)CSC(C)c2nc3ccccc3c(=O)[nH]2)cc1 (centres undefined) | n | n | n | n | n | n | x | x | x
N#CC(C(=O)Nc1cccc(Cl)c1)=C1Nc2ccccc2N1 | n | n | n | n | n | n | x | x | x
CC(=O)C1(O)C(C)CC2C3CC(F)C4(O)CC(O)CCC4(C)C3CCC21C (centres undefined) | x | x | n | x | x | x | x | x | x
COc1ccc(CCNC(=O)N2c3ccccc3Sc3ccccc32)cc1 | n | n | n | n | n | n | n | n | n
C=C(C)C1CC=C(C)/C(=N/NC(=O)CCC(=O)Nc2ccccc2Cl)C1 (centres undefined) | n | n | n | n | n | n | x | x | x
COc1cc(/C=C2/C(=N)N3C(=NC2=O)SN=C3S(C)(=O)=O)ccc1OS(=O)(=O)c1ccccc1 | n | n | x | n | n | n | x | x | x
CCOc1nc(Nc2ccc(F)cc2)nc(N2CCN(c3ccc(OC)cc3)CC2)n1 | n | n | n | n | n | n | x | x | x
CC1CCCN(C(=O)N2c3ccccc3Sc3ccccc32)C1 (centres undefined) | n | n | n | n | n | -11 | 52% | n | 44%
O=C(/C=C/c1ccco1)NC(=S)Nc1cccc(-c2nc3ccccc3s2)c1 | n | n | n | n | n | n | n | n | n
SMILES | KCNQ1 act | KCNQ1 block | KCNK3 block | Kir21 inh | hERG rescue | KCNK9 inh | KCNK9 inh conf | Kir21 sel | HEK293 Tl ctr
COC(=O)CCC(NS(=O)(=O)OCC(Cl)(Cl)Cl)c1ccccc1 (centres undefined) | n | n | n | n | n | n | x | x | x
COc1ccc(C(=O)C2CCCN(C(=O)c3ccc(CSC)o3)C2)cc1F (centres undefined) | n | n | n | n | n | n | n | n | n
O=c1/c(=C/c2ccc(O)c([N+](=O)[O-])c2)sc2nc3ccccc3n12 | x | x | n | x | x | x | x | x | x
COc1ccc(CN2CCSc3sccc3C2=O)cc1 | n | n | n | n | n | n | x | x | x
CCNC(=O)/C(=C/c1ccco1)NC(=O)/C=C/c1ccccc1 | n | n | n | n | n | n | x | x | x
Cc1ccc(-c2nnc(N3CCCCC3)c3ccccc23)cc1 | n | n | n | n | n | n | x | x | x
COc1cc(CN2CCCC(N3CCN(c4ccccc4C)CC3)C2)cc(Cl)c1O (centres undefined) | n | n | n | n | n | n | n | n | n
COc1ccc(OCC(=O)NC(=S)Nc2ccc3c4c(cccc24)CC3)cc1 | n | n | n | n | n | n | n | n | n
CC(NC(=O)COC(=O)C1CCN(c2ccc(C(F)(F)F)cn2)CC1)c1ccc(F)cc1 (centres undefined) | x | x | n | x | x | x | x | x | x
CCCn1c(NC(=O)c2ccc(Cl)c(S(=O)(=O)N3CCCC3)c2)nc2ccccc21 | n | n | n | n | n | -8.9 | 40.0% | n | n
CN(C)CC/C=C1/c2ccc(F)cc2Sc2ccc(Cl)cc21 | n | n | n | -6.86 | n | n | n | 49.5% | n
CN(C)CCOc1ccc2ccccc2c1 | n | n | n | n | n | n | x | x | x
Cc1cccc(-n2c(=S)[nH]c3sc4c(c3c2=O)CCc2ccccc2-4)c1 | 8 | n | n | n | n | n | n | n | n
CCN(CC)CCNC(=O)c1ccc(NC(=O)c2c(C)nn(-c3ccc(F)cc3)c2Cl)cc1 | n | n | n | n | n | n | x | x | x
C/C=C1\COC(C(=O)NCc2ccccc2)(C(F)(F)F)C=C1C=C1CCCCC1 (centres undefined) | n | 7 | n | n | n | n | n | n | n
Cc1ccc(CSCCNC(=O)c2ccc(Cl)c(S(=O)(=O)N3CCOCC3)c2)cc1 | n | n | n | n | n | n | n | n | n
COc1ccc(CNC(=O)c2cc(=O)c3ccccc3o2)cc1 | n | n | n | n | n | n | x | x | x
Cc1ccc2c(c1)c(/C=C/c1cc[n+](C)cc1)c(C)n2C | n | n | n | n | n | n | x | x | x
CN(C)c1nc(NCc2ccccc2)nc(N/N=C/c2ccc(Cl)cc2Cl)n1 | n | n | n | n | n | n | n | n | n
COC/C=C/C1=CC2=CC(=O)C(C)(OC(=O)c3cnc4ccccc4n3)C(=O)C2=CN1c1cccc(C#N)c1 (centres undefined) | n | n | x | n | n | n | x | x | x
